In PMC9514064 (Protein Science : A Publication of the Protein Society, 2022):
Where “and” joins values, the source holds several entries; their conditions need not be identical. Identical values can stand only once. Like-named read-outs stand apart in the source and are kept apart here.

Key:
Bha TRAP12 [1] = target: T1, Bha TRAP12 (Halalkalibacterium halodurans, UniProt Q9KCC6); format: binding, B. halodurans
T1 sequence (Q9KCC6 1-76): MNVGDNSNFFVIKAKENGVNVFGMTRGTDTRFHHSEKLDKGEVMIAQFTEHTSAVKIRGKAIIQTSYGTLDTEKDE
How it was run: (§1)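 Apo protein dialysed into 400 mM ammonium acetate, adjusted to pH 8 with NH₄OH. Samples of 6.0–7.4 μM protein with 0–140 μM Trp were prepared fresh in parallel. Native MS on an Orbitrap UHMR at ~25°C, each point in triplicate with different emitters. Abundances of the 0–12-bound states came from peak areas, with protein concentration corrected by a quadratic independent-sites fit. A 12-site NN model was fit globally by Powell minimisation; uncertainties are SD of three repeats.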

Bst TRAP12 ∆71 = target: T2, Bst TRAP12 ∆71 (Geobacillus stearothermophilus, UniProt Q9X6J6); format: binding, B. stearothermophilus
T2 sequence (Q9X6J6 1-69 limits assumed): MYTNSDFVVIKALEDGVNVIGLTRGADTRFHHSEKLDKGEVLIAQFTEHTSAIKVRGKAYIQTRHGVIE
How it was run: as §1

Bha TRAP12 [2] = target: T1, Bha TRAP12; assay: Isothermal titration calorimetry, Trp into TRAP; format: binding, B. halodurans; conditions: ITC 25°C, two-sites model
How it was run: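 Tag-free protein (C-terminal ENLYFQ left after TEV cleavage), expressed in E. coli BL21(DE3), made Trp-free by Gdn-HCl denaturation, RP-HPLC, refolding and SEC, then dialysed into buffer A (100 mM NaCl, 50 mM NaPO₄, pH 8.0). 293 μM Trp (in dialysate) titrated into 23 μM protomers, 25°C, 307 rpm. Integrated heats fit to a two-sites model; oligomer concentration corrected via fitted n; 200-sample bootstrap confidence intervals.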

Bst TRAP11 = target: T3, Bst TRAP11 (Geobacillus stearothermophilus, UniProt Q9X6J6); format: binding, B. stearothermophilus
T3 sequence (Q9X6J6 1-74): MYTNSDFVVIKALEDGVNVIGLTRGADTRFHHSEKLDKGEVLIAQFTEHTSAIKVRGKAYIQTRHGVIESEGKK
How it was run: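 Apo 11-mer protein dialysed into 400 mM ammonium acetate. Samples of 6.0–7.4 μM protein with 0–140 μM Trp (serial dilutions) were prepared fresh in parallel. Native MS on an Orbitrap UHMR at ~25°C. Relative abundances of Trp-bound states came from integrated peak areas, with binding-site concentration corrected by a quadratic independent-sites fit. Populations were fit globally to a nearest-neighbour model (ΔG₀, ΔGα) by Powell minimisation.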

[3] = 1/(αK 0), NN model, dissociation constant for sites with one bound neighbor, ~25°C
[4] = 1/K 0, NN model, dissociation constant for isolated sites, ~25°C
[5] = NN model, sites with 1 occupied neighbor, ~25°C
[6] = NN model, sites with no occupied neighbors, room temperature ~25°C, 400 mM ammonium acetate

## N[C@@H](Cc1c[nH]c2ccccc12)C(=O)O [Trp, tryptophan]
Bha TRAP12 [1]; [3]
  Kd: 2.8 ± 0.8 µM
Bha TRAP12 [1]; [4]
  Kd: 720 ± 140 µM
Bha TRAP12 [1]; NN model, K N1/K 0, fold increase in affinity with one occupied neighbor
  Cooperativity factor α: 256 and 256 ± 87
Bha TRAP12 [1]; [5]
  ΔG 0 + ΔG α: -7.6 ± 0.2 kcal/mol
Bha TRAP12 [1]; [6]
  ΔG 0: -4.3 ± 0.1 kcal/mol
Bst TRAP12 ∆71; [3]
  Kd: 7.8 ± 1.2 µM
Bst TRAP12 ∆71; [4]
  Kd: 217 ± 13 µM
Bst TRAP12 ∆71; NN model, K N1/K 0
  Cooperativity factor α: 28 and 28 ± 5
Bst TRAP12 ∆71; [5]
  ΔG 0 + ΔG α: -7.0 ± 0.1 kcal/mol
Bst TRAP12 ∆71; [6]
  ΔG 0: -5.00 ± 0.03 kcal/mol
Bha TRAP12 [2]; buffer A
  n (fitted binding sites), Site 1: ≈ 1
  n (fitted binding sites), Site 2: ~ 11
Bha TRAP12 [2]; Kd,1 (Site 1), first Trp
  Kd: 1.8 ± 0.3 µM
Bst TRAP11; [3]
  Kd: 4.4 ± 1.9 µM
Bst TRAP11; [4]
  Kd: 36 ± 12 µM
Bst TRAP11; NN model, K N1/K 0
  Cooperativity factor α: 8 and 8 ± 5
Bst TRAP11; NN model, between adjacent sites
  coupling energy ΔG α: −1.2 ± 0.3 kcal mol^−1 interaction^−1
Bst TRAP11; [5]
  ΔG 0 + ΔG α: -7.3 ± 0.3 kcal/mol
Bst TRAP11; [6]
  ΔG 0: -6.1 ± 0.2 kcal/mol
